This note sets out measurements from ChEMBL document CHEMBL1155459, “On-bead screening of a combinatorial fumaric acid derived peptide library yields antiplasmodial cysteine protease inhibitors with unusual peptide sequences” (J Med Chem, 2009).

Peptide text beside a SMILES is read from it.

Experiment [1] is described as follows: Inhibition of Plasmodium falciparum falcipain-2 after 12 hrs by fluorescence spectroscopy-based on-bead assay. Details: concentration or dose not given beside the values. As to conditions: concentration not given here. A digest of the protocol:
(§1)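 Library members on resin (PEGA, theoretical loading 0.40 mmol/g; added as DMSO suspension, 0.64 mM final inhibitor) preincubated with enzyme 12 h, then Cbz-Phe-Arg-AMC 40 μM added; AMC release followed by fluorescence (ex 380/em 460 nm). Kinetics compared with inhibitor-free amino-PEGA resin.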

In experiment [2] the target is Rhodesain (Trypanosoma brucei rhodesiense) (UniProt Q95PM0). Put plainly: Inhibition of Trypanosoma brucei rhodesiense rhodesain after 12 hrs by fluorescence spectroscopy-based on-bead assay. Details: concentration or dose not given beside the values. As to conditions: concentration not given here. A digest of the protocol:
as §1

Sequence of Rhodesain (Trypanosoma brucei rhodesiense) (Q95PM0 1-450): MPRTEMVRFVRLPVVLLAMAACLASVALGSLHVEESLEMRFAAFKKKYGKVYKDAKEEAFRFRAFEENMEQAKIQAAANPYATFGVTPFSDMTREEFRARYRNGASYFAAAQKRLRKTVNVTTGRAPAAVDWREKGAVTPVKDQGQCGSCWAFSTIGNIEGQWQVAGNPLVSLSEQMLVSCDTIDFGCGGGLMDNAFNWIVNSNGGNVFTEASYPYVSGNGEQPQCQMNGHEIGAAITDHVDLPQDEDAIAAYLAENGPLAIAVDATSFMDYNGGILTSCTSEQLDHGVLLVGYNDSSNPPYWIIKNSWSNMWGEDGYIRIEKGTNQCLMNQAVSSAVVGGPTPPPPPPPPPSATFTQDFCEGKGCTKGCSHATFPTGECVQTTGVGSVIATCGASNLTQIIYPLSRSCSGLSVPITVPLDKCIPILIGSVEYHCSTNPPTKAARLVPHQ

On to `CC[C@H](C)[C@H](NC(=O)[C@H](Cc1ccccc1)NC(=O)/C=C/C(=O)NCC(=O)NCC(=O)N[C@@H](Cc1ccccc1)C(=O)O)C(=O)N[C@H](C(=O)N[C@H](C(N)=O)C(C)C)C(C)C` (HELM PEPTIDE1{[O=C(/C=C/C(=O)[*:2])NCC(=O)NCC(=O)N[C@@H](Cc1ccccc1)C(=O)O].F.I.V.V.[am]}$$$$V2.0), for which the results for the inhibition in experiment [1] and in experiment [2] were 58% and 50%, respectively.
Consider `CC(C)C[C@H](NC(=O)[C@H](Cc1ccccc1)NC(=O)/C=C/C(=O)NCC(=O)NCC(=O)N[C@@H](Cc1ccccc1)C(=O)O)C(=O)N[C@@H](C)C(=O)N[C@H](C(N)=O)C(C)C` (HELM PEPTIDE1{[O=C(/C=C/C(=O)[*:2])NCC(=O)NCC(=O)N[C@@H](Cc1ccccc1)C(=O)O].F.L.A.V.[am]}$$$$V2.0), for which the inhibition in experiment [1] came to 45%; in experiment [2], 71%.
As for `CC(C)C[C@H](NC(=O)[C@H](Cc1ccccc1)NC(=O)/C=C/C(=O)NCC(=O)NCC(=O)N[C@@H](Cc1ccccc1)C(=O)O)C(=O)N[C@H](C(=O)N[C@H](C(N)=O)C(C)C)C(C)C` (HELM PEPTIDE1{[O=C(/C=C/C(=O)[*:2])NCC(=O)NCC(=O)N[C@@H](Cc1ccccc1)C(=O)O].F.L.V.V.[am]}$$$$V2.0), the results for the inhibition in experiment [1] and in experiment [2] were 46% and 58%, respectively.
As for `CC(C)[C@H](NC(=O)[C@H](C)NC(=O)[C@@H](NC(=O)[C@H](Cc1ccccc1)NC(=O)/C=C/C(=O)NCC(=O)NCC(=O)N[C@@H](Cc1ccccc1)C(=O)O)C1CCCCC1)C(N)=O` (HELM PEPTIDE1{[O=C(/C=C/C(=O)[*:2])NCC(=O)NCC(=O)N[C@@H](Cc1ccccc1)C(=O)O].F.[O=C([C@@H](N[*:1])C1CCCCC1)[*:2]].A.V.[am]}$$$$V2.0), the inhibition in experiment [1] turned out to be 65%; in experiment [2] it was 48%.
Take `CC(C)C[C@H](NC(=O)[C@@H](NC(=O)[C@H](Cc1ccccc1)NC(=O)/C=C/C(=O)NCC(=O)NCC(=O)N[C@@H](Cc1ccccc1)C(=O)O)C1CCCCC1)C(=O)N[C@H](C(N)=O)C(C)C` (HELM PEPTIDE1{[O=C(/C=C/C(=O)[*:2])NCC(=O)NCC(=O)N[C@@H](Cc1ccccc1)C(=O)O].F.[O=C([C@@H](N[*:1])C1CCCCC1)[*:2]].L.V.[am]}$$$$V2.0): the inhibition in experiment [1] came to 40%; in experiment [2] it was 57%.
As for `CC(C)[C@H](NC(=O)[C@@H](NC(=O)[C@@H](NC(=O)[C@H](Cc1ccccc1)NC(=O)/C=C/C(=O)NCC(=O)NCC(=O)N[C@@H](Cc1ccccc1)C(=O)O)C1CCCCC1)C(C)C)C(N)=O` (HELM PEPTIDE1{[O=C(/C=C/C(=O)[*:2])NCC(=O)NCC(=O)N[C@@H](Cc1ccccc1)C(=O)O].F.[O=C([C@@H](N[*:1])C1CCCCC1)[*:2]].V.V.[am]}$$$$V2.0), the inhibition in experiment [1] is 48%; in experiment [2], 49%.
On to `CC(C)[C@H](NC(=O)[C@H](C)NC(=O)[C@@H](NC(=O)[C@H](Cc1ccccc1)NC(=O)/C=C/C(=O)NCC(=O)NCC(=O)N[C@@H](Cc1ccccc1)C(=O)O)c1ccccc1)C(N)=O` (HELM PEPTIDE1{[O=C(/C=C/C(=O)[*:2])NCC(=O)NCC(=O)N[C@@H](Cc1ccccc1)C(=O)O].F.[Phg].A.V.[am]}$$$$V2.0), for which the inhibition in experiment [1] is 62%; in experiment [2] it was 51%.
With `CC(C)C[C@H](NC(=O)[C@@H](NC(=O)[C@H](Cc1ccccc1)NC(=O)/C=C/C(=O)NCC(=O)NCC(=O)N[C@@H](Cc1ccccc1)C(=O)O)c1ccccc1)C(=O)N[C@H](C(N)=O)C(C)C` (HELM PEPTIDE1{[O=C(/C=C/C(=O)[*:2])NCC(=O)NCC(=O)N[C@@H](Cc1ccccc1)C(=O)O].F.[Phg].L.V.[am]}$$$$V2.0), the inhibition turned out to be 40% in experiment [1] and 71% in experiment [2].
`CC(C)[C@H](NC(=O)[C@@H](NC(=O)[C@@H](NC(=O)[C@H](Cc1ccccc1)NC(=O)/C=C/C(=O)NCC(=O)NCC(=O)N[C@@H](Cc1ccccc1)C(=O)O)c1ccccc1)C(C)C)C(N)=O` (HELM PEPTIDE1{[O=C(/C=C/C(=O)[*:2])NCC(=O)NCC(=O)N[C@@H](Cc1ccccc1)C(=O)O].F.[Phg].V.V.[am]}$$$$V2.0): the inhibition in experiment [1] is 35%; in experiment [2], 68%.
`CC(C)[C@H](NC(=O)[C@H](C)NC(=O)[C@H](Cc1ccccc1)NC(=O)[C@H](CC(N)=O)NC(=O)/C=C/C(=O)NCC(=O)NCC(=O)N[C@@H](Cc1ccccc1)C(=O)O)C(N)=O` (HELM PEPTIDE1{[O=C(/C=C/C(=O)[*:2])NCC(=O)NCC(=O)N[C@@H](Cc1ccccc1)C(=O)O].N.F.A.V.[am]}$$$$V2.0): the figures for the inhibition in experiment [1] and in experiment [2] were 61% and 66%, respectively.
Take `CC(C)[C@H](NC(=O)[C@@H](NC(=O)[C@H](Cc1ccccc1)NC(=O)[C@H](CC(N)=O)NC(=O)/C=C/C(=O)NCC(=O)NCC(=O)N[C@@H](Cc1ccccc1)C(=O)O)C(C)C)C(N)=O` (HELM PEPTIDE1{[O=C(/C=C/C(=O)[*:2])NCC(=O)NCC(=O)N[C@@H](Cc1ccccc1)C(=O)O].N.F.V.V.[am]}$$$$V2.0): the inhibition amounted to 40% in experiment [1] and 28% in experiment [2].
For `CC[C@H](C)[C@H](NC(=O)[C@H](CC(N)=O)NC(=O)/C=C/C(=O)NCC(=O)NCC(=O)N[C@@H](Cc1ccccc1)C(=O)O)C(=O)N[C@@H](C)C(=O)N[C@H](C(N)=O)C(C)C` (HELM PEPTIDE1{[O=C(/C=C/C(=O)[*:2])NCC(=O)NCC(=O)N[C@@H](Cc1ccccc1)C(=O)O].N.I.A.V.[am]}$$$$V2.0), the inhibition was 63% in experiment [1] and 55% in experiment [2].
`CC[C@H](C)[C@H](NC(=O)[C@H](CC(N)=O)NC(=O)/C=C/C(=O)NCC(=O)NCC(=O)N[C@@H](Cc1ccccc1)C(=O)O)C(=O)N[C@@H](CC(C)C)C(=O)N[C@H](C(N)=O)C(C)C` (HELM PEPTIDE1{[O=C(/C=C/C(=O)[*:2])NCC(=O)NCC(=O)N[C@@H](Cc1ccccc1)C(=O)O].N.I.L.V.[am]}$$$$V2.0): the inhibition was 61% in experiment [1] and 68% in experiment [2].
With `CC[C@H](C)[C@H](NC(=O)[C@H](CC(N)=O)NC(=O)/C=C/C(=O)NCC(=O)NCC(=O)N[C@@H](Cc1ccccc1)C(=O)O)C(=O)N[C@H](C(=O)N[C@H](C(N)=O)C(C)C)C(C)C` (HELM PEPTIDE1{[O=C(/C=C/C(=O)[*:2])NCC(=O)NCC(=O)N[C@@H](Cc1ccccc1)C(=O)O].N.I.V.V.[am]}$$$$V2.0), the results for the inhibition in experiment [1] and in experiment [2] were 57% and 39%, respectively.
The like results for `CC(C)C[C@H](NC(=O)[C@H](CC(N)=O)NC(=O)/C=C/C(=O)NCC(=O)NCC(=O)N[C@@H](Cc1ccccc1)C(=O)O)C(=O)N[C@H](C(=O)N[C@H](C(N)=O)C(C)C)C(C)C` (HELM PEPTIDE1{[O=C(/C=C/C(=O)[*:2])NCC(=O)NCC(=O)N[C@@H](Cc1ccccc1)C(=O)O].N.L.V.V.[am]}$$$$V2.0) were, in that order, 48% and 52%.
In the case of `CC(C)C[C@H](NC(=O)[C@@H](NC(=O)[C@H](CC(N)=O)NC(=O)/C=C/C(=O)NCC(=O)NCC(=O)N[C@@H](Cc1ccccc1)C(=O)O)C1CCCCC1)C(=O)N[C@H](C(N)=O)C(C)C` (HELM PEPTIDE1{[O=C(/C=C/C(=O)[*:2])NCC(=O)NCC(=O)N[C@@H](Cc1ccccc1)C(=O)O].N.[O=C([C@@H](N[*:1])C1CCCCC1)[*:2]].L.V.[am]}$$$$V2.0), the inhibition in experiment [1] was 45%; in experiment [2], 69%.
